According to ChEMBL document CHEMBL4041548, “Ester Prodrugs of IHVR-19029 with Enhanced Oral Exposure and Prevention of Gastrointestinal Glucosidase Interaction” (ACS Med Chem Lett, 2017):
pEC50, pIC50: −log10 of the molar value. Activity calls are given as the source filed them. No cut-off for these calls is given here.

What was measured:
[1] = Inhibition of endoplasmic reticulum alpha-glucosidase in HEK293 cells infected with DENV assessed as reduction in viral infection; type: cell-based; conditions: Homo sapiens
Bos taurus = species: Bos taurus; experiment: Inhibition of endoplasmic reticulum alpha-glucosidase in MDBK cells infected with Bovine Viral Diarrhea virus assessed as reduction in BVDV envelope glycoprotein E2 level at 3 to 100 uM by immunoblot analysis; type: cell-based
Method in brief: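 MDBK cells infected with BVDV, then treated with various concentrations of the compounds. Cell lysates were run on SDS-PAGE and immunoblotted for the E2 envelope glycoprotein, looking for a mobility shift and lower intensity, with β-actin as internal control.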

[2] = Metabolic stability in mouse plasma assessed as parent compound remaining at 5 uM measured after 2 hrs by LC-MS/MS analysis; type: ADME, cell-free; conditions: read-out: Stability
Method in brief: (§1)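 Compounds incubated in human or mouse plasma for 2 h. Percent remaining and percent conversion to the parent were determined.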

[3] = Inhibition of pig liver endoplasmic reticulum alpha glucosidase-1 using 4-methylumbelliferyl-alpha-D-glucoside as substrate measured after 90 mins by fluorescence analysis; parameters: species or system Sus scrofa
[4] = Cmax in BALB/c mouse at 25 mg/kg, po administered as single dose by LC-MS/MS analysis; type: ADME, organism-based; parameters: dose 25 mg/kg, route oral; conditions: in vivo
Method in brief: (§2)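 Male BALB/c mice dosed with the prodrugs or the parent orally (25 or 100 mg/kg) or intravenously (5 mg/kg). The parent compound was quantified in plasma and PK parameters were derived from it. The first sampling point was 5 min post-dose, and prodrugs were tracked up to 4 h.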

Liver [5] = experiment: Half life in pooled mouse liver microsomes at 200 uM by LC-MS/MS analysis; type: ADME, microsome; conditions: microsomes, 200 µM
Method in brief: (§3)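 Prodrugs or parent incubated in pooled human or mouse liver microsomes for up to 60 min, with or without cofactor. Percent remaining and percent conversion to the parent were measured.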

Liver [6] = experiment: Metabolic stability in pooled human liver microsomes assessed as parent compound remaining at 200 uM measured after 60 mins by LC-MS/MS analysis; type: ADME, microsome; conditions: microsomes, 1 h, 200 µM; method in brief: as §3
[7] = Tmax in BALB/c mouse at 25 mg/kg, po administered as single dose by LC-MS/MS analysis; type: ADME, organism-based; conditions: in vivo; method in brief: as §2
[8] = Half life in BALB/c mouse at 25 mg/kg, po administered as single dose by LC-MS/MS analysis; type: ADME, organism-based; conditions: in vivo; method in brief: as §2
[9] = Metabolic stability in human plasma assessed as parent compound remaining at 5 uM measured after 2 hrs by LC-MS/MS analysis; type: ADME, cell-free; conditions: read-out: Stability; method in brief: as §1
[10] = Metabolic stability in pooled mouse liver microsomes assessed as parent compound remaining at 200 uM measured after 60 mins in presence of NADPH and UDPGA by LC-MS/MS analysis; type: ADME, microsome; conditions: read-out: Stability; method in brief: as §3
[11] = Volume of distribution at steady state in BALB/c mouse at 5 mg/kg, iv as bolus administration by LC-MS/MS analysis; type: ADME, organism-based; conditions: in vivo, read-out: Vdss; method in brief: as §2
[12] = Stability in simulated gastric fluid assessed as parent compound remaining at 5 uM measured after 4 hrs by LC-MS/MS analysis
Method in brief: (§4)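 Chemical stability assessed by incubation in simulated gastric fluid and simulated intestinal fluid; percent of compound remaining was measured.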

Liver [13] = experiment: Half life in pooled human liver microsomes at 200 uM by LC-MS/MS analysis; type: ADME, microsome; conditions: microsomes, 200 µM; method in brief: as §3
[14] = Metabolic stability in pooled human liver microsomes assessed as parent compound remaining at 200 uM measured after 60 mins in presence of NADPH and UDPGA by LC-MS/MS analysis; type: ADME, microsome; conditions: read-out: Stability; method in brief: as §3
Mus musculus [15] = experiment: AUC(0 to infinity) in BALB/c mouse at 25 mg/kg, po administered as single dose by LC-MS/MS analysis; type: ADME, organism-based; parameters: dose 25 mg/kg, time infinity, route oral; conditions: in vivo
[16] = Cmax in BALB/c mouse at 5 mg/kg, iv as bolus administration by LC-MS/MS analysis; type: ADME, organism-based; parameters: dose 5 mg/kg, route intravenous; conditions: in vivo; method in brief: as §2
[17] = Metabolic stability in mouse intestinal S9 fraction assessed as parent compound level at 200 uM measured after 1 hr in presence or absence of NADPH by LC-MS/MS analysis; type: ADME, Intestine; conditions: read-out: Stability
Method in brief: (§5)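 Compounds incubated with intestinal S9 fraction for 1 h. Percent prodrug remaining and percent conversion to the parent were measured.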

[18] = Inhibition of pig liver endoplasmic reticulum alpha glucosidase-2 using 4-methylumbelliferyl-alpha-D-glucoside as substrate measured after 60 mins by fluorescence analysis; parameters: species or system Sus scrofa
[19] = Half life in BALB/c mouse at 5 mg/kg, iv as bolus administration by LC-MS/MS analysis; type: ADME, organism-based; conditions: in vivo; method in brief: as §2
Liver [20] = experiment: Metabolic stability in pooled mouse liver microsomes assessed as parent compound remaining at 200 uM measured after 60 mins by LC-MS/MS analysis; type: ADME, microsome; conditions: microsomes, 1 h, 200 µM; method in brief: as §3
Mus musculus [21] = experiment: AUC(0 to infinity) in BALB/c mouse at 100 mg/kg, po administered as single dose by LC-MS/MS analysis; type: ADME, organism-based; parameters: dose 100 mg/kg, time infinity, route oral; conditions: in vivo
[22] = Cmax in BALB/c mouse at 100 mg/kg, po administered as single dose by LC-MS/MS analysis; type: ADME, organism-based; parameters: dose 100 mg/kg, route oral; conditions: in vivo; method in brief: as §2
[23] = Inhibition of endoplasmic reticulum alpha-glucosidase in human Huh7.5 cells infected with DENV assessed as reduction in viral growth by measuring DENV RNA level by qRT-PCR method; type: cell-based
Method in brief: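 Huh7.5 cells infected with dengue virus and treated with a concentration series of the compounds (n = 4). DENV RNA was quantified by qRT-PCR and the EC50 was calculated.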

[24] = Half life in BALB/c mouse at 100 mg/kg, po administered as single dose by LC-MS/MS analysis; type: ADME, organism-based; conditions: in vivo; method in brief: as §2
[25] = Stability in simulated intestinal fluid assessed as parent compound remaining at 5 uM measured after 4 hrs by LC-MS/MS analysis; method in brief: as §4
[26] = Clearance in BALB/c mouse at 5 mg/kg, iv as bolus administration by LC-MS/MS analysis; type: ADME, organism-based; conditions: in vivo; method in brief: as §2
[27] = Tmax in BALB/c mouse at 100 mg/kg, po administered as single dose by LC-MS/MS analysis; type: ADME, organism-based; conditions: in vivo; method in brief: as §2
[28] = Metabolic stability in human intestinal S9 fraction assessed as parent compound level at 200 uM measured after 1 hr in presence or absence of NADPH by LC-MS/MS analysis; type: ADME, Intestine; conditions: read-out: Stability; method in brief: as §5
Mus musculus [29] = experiment: AUC(0 to infinity) in BALB/c mouse at 5 mg/kg, iv as bolus administration by LC-MS/MS analysis; type: ADME, organism-based; parameters: dose 5 mg/kg, time infinity, route intravenous; conditions: in vivo

CCCCN1C[C@H](O)[C@@H](O)[C@H](O)[C@H]1CO [MIGLUSTAT]
pEC50 [1]: 4.25

CCCCCCCCCN1C[C@H](O)[C@@H](O)[C@H](O)[C@H]1CO
pEC50 [1]: 5.15

OC[C@H]1NC[C@H](O)[C@@H](O)[C@@H]1O [DUVOGLUSTAT]
pEC50 [1]: 3.44

CCC(O)(CC)CCCCCCN1C[C@H](O)[C@@H](O)[C@H](O)[C@H]1CO
pEC50 [1]: 5.66

OC[C@@H]1[C@@H](O)[C@H](O)[C@@H](O)CN1CCCCCCOc1cc(F)ccc1F
pEC50 [1]: 6.30

CC(C)(C)NC(=O)N(CCCCCCN1C[C@H](O)[C@@H](O)[C@H](O)[C@H]1CO)C1CCCCC1
inhibition (Bos taurus): Active
remaining at 2 h, 5 µM [2]: 93%
pIC50 [3]: 6.09
Cmax [4]: 184 ng/mL
t1/2 (Liver [5]): 1.57 h
Stability (Liver [6]): 99%
pEC50 [1]: 5.92
Tmax [7]: 0.25 h
half-life [8]: 5.19 h
remaining at 2 h, 5 µM [9]: 109%
remaining at 1 h, 200 µM [10]: 63%
Vd [11]: 2.13 L/kg
Stability [12]: 109%
t1/2 (Liver [13]): 1.73 h
remaining at 1 h, 200 µM [14]: 68%
AUC (Mus musculus [15]): 150 ng·mL·h
Cmax [16]: 2840 ng/mL
remaining at 1 h, 200 µM [17]: 76 to 95%
pIC50 [18]: 4.56
half-life [19]: 0.98 h
Stability (Liver [20]): 96%
AUC (Mus musculus [21]): 996 ng·mL·h
Cmax [22]: 915 ng/mL
pEC50 [23]: 5.39
half-life [24]: 5.46 h
Stability [25]: 114%
clearance [26]: 70 mL/min/kg
Tmax [27]: 0.5 h
remaining at 1 h, 200 µM [28]: 76 to 95%
AUC (Mus musculus [29]): 1191 ng·mL·h
